Test results reported in ChEMBL document CHEMBL2146394, “Design and synthesis of pyrrolo[3,2-d]pyrimidine HER2/EGFR dual inhibitors: improvement of the physicochemical and pharmacokinetic profiles for potent in vivo anti-tumor efficacy” (Bioorg Med Chem, 2012).
pIC50: −log10 of the molar value.

How the values were obtained:
[1] = target: T1, Tyrosine-protein kinase Lyn (Homo sapiens, UniProt P07948); assay: Inhibition of LYN B after 5 mins
Procedure, shortened: (§1)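 AlphaScreen tyrosine kinase assay: 50 mmol/L Tris-HCl pH 7.5, 5 mmol/L MnCl₂, 5 mmol/L MgCl₂, 0.01% Tween-20, 2 mmol/L DTT, biotinylated poly-Glu-Tyr (4:1), kinase-optimized enzyme, ATP and time (5–60 min). Seven compound concentrations, 0.01–10000 nmol/L, preincubated 5 min at room temperature. Stopped with EDTA plus streptavidin donor and PY-100 or PT66 acceptor beads; read after >12 h in the dark. Controls: no compound; no ATP.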

[2] = target: Glycogen synthase kinase-3 beta (Homo sapiens, UniProt P49841); assay: Inhibition of N-terminal FLAG-tagged GSK3beta expressed in baculovirus after 5 mins by scintillation counter
[3] = target: Tyrosine-protein kinase CSK (Homo sapiens, UniProt P41240); assay: Inhibition of CSK after 5 mins; procedure, shortened: as §1
[4] = Antitumor activity against human 4-1ST cells xenografted in F344/N jcl-rnu rat at 12.5 mg/kg, po bid administered 14 days measured on day 31 relative to control; assay type: functional
Procedure, shortened: (§2)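 4-1ST human gastric tumour tissue from donor animals minced and implanted subcutaneously in nude mice or nude rats. Tumours of 200–300 mm³ used. Compounds in 0.5% (w/v) methylcellulose given orally twice daily at 10 mL/kg for 14 days; control got vehicle. Doses expressed as salt-free. Caliper volume (a×b²/2) measured blind 2–3 times weekly. T/C (%) versus control; five mice or eight rats per group.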

[5] = target: Dual specificity mitogen-activated protein kinase kinase 1 (Homo sapiens, UniProt Q02750); assay: Inhibition of N-terminal GST-tagged MEK1 after 5 mins by scintillation counter
Chain of Dual specificity mitogen-activated protein kinase kinase 1 (Q02750 whole entry): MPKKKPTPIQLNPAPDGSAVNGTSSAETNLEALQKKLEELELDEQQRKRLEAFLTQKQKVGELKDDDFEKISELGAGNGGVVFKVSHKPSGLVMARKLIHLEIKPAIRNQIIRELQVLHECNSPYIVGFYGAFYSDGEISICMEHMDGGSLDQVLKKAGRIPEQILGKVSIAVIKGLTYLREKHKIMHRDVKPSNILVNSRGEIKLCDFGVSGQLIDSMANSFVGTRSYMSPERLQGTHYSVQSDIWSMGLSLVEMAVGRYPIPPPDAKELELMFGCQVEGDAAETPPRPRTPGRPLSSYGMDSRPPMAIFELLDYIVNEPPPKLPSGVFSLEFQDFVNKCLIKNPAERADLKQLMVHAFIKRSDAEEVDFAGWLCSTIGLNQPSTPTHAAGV

[6] = target: Mitogen-activated protein kinase kinase kinase 7 (Homo sapiens, UniProt O43318); assay: Inhibition of N-terminal FLAG-tagged TAK1 expressed in baculovirus after 5 mins by scintillation counter
[7] = target: Serine/threonine-protein kinase PLK1 (Homo sapiens, UniProt P53350); assay: Inhibition of N-terminal FLAG-tagged PLK1 expressed in baculovirus after 5 mins by scintillation counter
[8] = target: Hepatocyte growth factor receptor (Homo sapiens, UniProt P08581); assay: Inhibition of c-Met after 5 mins; procedure, shortened: as §1
[9] = Antitumor activity against human 4-1ST cells xenografted in F344/N jcl-rnu rat at 25 mg/kg, po bid administered 14 days measured on day 31 relative to control; assay type: functional; procedure, shortened: as §2
[10] = target: Vascular endothelial growth factor receptor 2 (Homo sapiens, UniProt P35968); assay: Inhibition of N-terminal FLAG-tagged VEGFR2 cytoplasmic domain expressed in baculovirus after 5 mins; procedure, shortened: as §1
[11] = target: Protein kinase C theta type (Homo sapiens, UniProt Q04759); assay: Inhibition of N-terminal FLAG-tagged PKCtheta expressed in baculovirus after 5 mins by scintillation counter
Chain of Protein kinase C theta type (Q04759 whole entry, the tested form may be a part): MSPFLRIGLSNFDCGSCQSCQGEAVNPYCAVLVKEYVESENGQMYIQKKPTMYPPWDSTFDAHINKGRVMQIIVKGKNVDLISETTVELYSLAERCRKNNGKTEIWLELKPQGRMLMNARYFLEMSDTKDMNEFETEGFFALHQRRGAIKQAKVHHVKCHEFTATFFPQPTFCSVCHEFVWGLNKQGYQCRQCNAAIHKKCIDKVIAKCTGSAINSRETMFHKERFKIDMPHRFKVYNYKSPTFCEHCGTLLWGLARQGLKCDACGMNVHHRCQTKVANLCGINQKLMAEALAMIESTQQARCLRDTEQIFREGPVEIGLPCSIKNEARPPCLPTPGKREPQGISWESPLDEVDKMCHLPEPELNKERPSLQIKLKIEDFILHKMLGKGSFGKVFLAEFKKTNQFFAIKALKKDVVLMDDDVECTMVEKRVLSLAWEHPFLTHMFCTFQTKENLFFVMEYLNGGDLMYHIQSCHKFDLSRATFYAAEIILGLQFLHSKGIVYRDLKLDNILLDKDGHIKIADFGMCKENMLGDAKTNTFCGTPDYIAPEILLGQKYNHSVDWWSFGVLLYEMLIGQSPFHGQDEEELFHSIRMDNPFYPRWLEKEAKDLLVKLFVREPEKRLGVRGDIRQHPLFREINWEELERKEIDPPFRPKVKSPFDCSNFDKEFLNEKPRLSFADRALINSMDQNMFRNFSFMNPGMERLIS

[12] = target: Receptor tyrosine-protein kinase erbB-4 (Homo sapiens, UniProt Q15303); assay: Inhibition of HER4 cytoplasmic domain after 5 mins by scintillation counter
Procedure, shortened: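 HER4 cytoplasmic domain run as in the HER2/EGFR radiometric [γ-³²P]ATP filter assay: 5 min enzyme–compound preincubation, 10 min reaction at room temperature, TCA stop, scintillation count, nonlinear-regression IC₅₀.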

[13] = target: T1, Tyrosine-protein kinase Lyn; assay: Inhibition of LYN A after 5 mins; procedure, shortened: as §1
[14] = target: Mitogen-activated protein kinase 14 (Homo sapiens, UniProt Q16539); assay: Inhibition of N-terminal FLAG-tagged p38alpha expressed in baculovirus after 5 mins by scintillation counter
Chain of Mitogen-activated protein kinase 14 (Q16539 whole entry): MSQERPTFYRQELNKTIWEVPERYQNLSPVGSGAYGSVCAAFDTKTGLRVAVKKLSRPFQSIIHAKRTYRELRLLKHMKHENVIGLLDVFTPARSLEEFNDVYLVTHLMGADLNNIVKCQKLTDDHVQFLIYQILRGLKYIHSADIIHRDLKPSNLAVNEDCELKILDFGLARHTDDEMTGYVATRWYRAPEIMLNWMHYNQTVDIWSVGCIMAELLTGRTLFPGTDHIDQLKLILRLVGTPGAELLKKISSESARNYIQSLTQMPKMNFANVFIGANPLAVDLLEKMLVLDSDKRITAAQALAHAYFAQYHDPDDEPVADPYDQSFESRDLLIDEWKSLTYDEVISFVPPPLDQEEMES

[15] = Antitumor activity against human 4-1ST cells xenografted in BALB/c nu/nu mouse at 100 mg/kg, po bid administered 14 days measured on day 31 relative to control; assay type: functional; procedure, shortened: as §2
[16] = target: Aurora kinase B (Homo sapiens, UniProt Q96GD4); assay: Inhibition of N-terminal His6-tagged Aurora B expressed in baculovirus after 5 mins by scintillation counter
[17] = target: Cytoplasmic tyrosine-protein kinase BMX (Homo sapiens, UniProt P51813); assay: Inhibition of full length N-terminal FLAG-tagged BMX expressed in baculovirus after 5 mins; procedure, shortened: as §1
[18] = target: Angiopoietin-1 receptor (Homo sapiens, UniProt Q02763); assay: Inhibition of TIE2 after 5 mins; procedure, shortened: as §1
[19] = target: Insulin-like growth factor 1 receptor (Homo sapiens, UniProt P08069); assay: Inhibition of IGF-1R after 5 mins; procedure, shortened: as §1
[20] = target: Mitogen-activated protein kinase kinase kinase 1 (Homo sapiens, UniProt Q13233); assay: Inhibition of C-terminal FLAG-tagged MEKK expressed in baculovirus after 5 mins by scintillation counter
[21] = target: Mitogen-activated protein kinase kinase kinase 5 (Homo sapiens, UniProt Q99683); assay: Inhibition of N-terminal FLAG-tagged ASK1 expressed in baculovirus after 5 mins by scintillation counter
[22] = target: Fibroblast growth factor receptor 1 (Homo sapiens, UniProt P11362); assay: Inhibition of FGFR1 after 5 min; procedure, shortened: as §1
[23] = target: Mast/stem cell growth factor receptor Kit (Homo sapiens, UniProt P10721); assay: Inhibition of c-kit after 5 mins; procedure, shortened: as §1
Chain of Mast/stem cell growth factor receptor Kit (P10721 whole entry): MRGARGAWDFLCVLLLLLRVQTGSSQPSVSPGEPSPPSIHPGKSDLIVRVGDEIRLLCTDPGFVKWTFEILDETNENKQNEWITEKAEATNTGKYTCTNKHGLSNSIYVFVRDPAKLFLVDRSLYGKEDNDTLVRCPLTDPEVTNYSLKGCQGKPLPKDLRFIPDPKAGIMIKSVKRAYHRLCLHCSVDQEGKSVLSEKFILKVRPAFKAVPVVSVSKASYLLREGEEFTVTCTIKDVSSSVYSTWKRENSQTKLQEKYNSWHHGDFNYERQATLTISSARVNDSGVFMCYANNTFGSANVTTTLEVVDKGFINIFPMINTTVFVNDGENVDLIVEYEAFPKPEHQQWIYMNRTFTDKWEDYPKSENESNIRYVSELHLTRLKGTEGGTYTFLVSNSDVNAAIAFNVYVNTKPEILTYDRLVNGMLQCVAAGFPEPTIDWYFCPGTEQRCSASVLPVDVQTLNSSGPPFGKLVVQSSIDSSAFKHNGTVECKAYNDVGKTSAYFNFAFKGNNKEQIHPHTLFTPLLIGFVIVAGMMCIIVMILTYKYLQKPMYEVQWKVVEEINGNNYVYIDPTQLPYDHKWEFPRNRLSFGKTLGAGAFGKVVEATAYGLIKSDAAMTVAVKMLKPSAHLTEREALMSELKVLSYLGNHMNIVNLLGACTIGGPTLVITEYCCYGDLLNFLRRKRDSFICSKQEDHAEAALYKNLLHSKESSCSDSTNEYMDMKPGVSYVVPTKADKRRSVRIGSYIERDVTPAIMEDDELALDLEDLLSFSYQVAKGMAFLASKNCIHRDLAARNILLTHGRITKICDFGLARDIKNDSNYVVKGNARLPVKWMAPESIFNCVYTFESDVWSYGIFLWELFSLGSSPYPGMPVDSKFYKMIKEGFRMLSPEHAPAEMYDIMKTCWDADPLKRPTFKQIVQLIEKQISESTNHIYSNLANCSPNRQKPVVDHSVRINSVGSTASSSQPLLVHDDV

[24] = target: Vascular endothelial growth factor receptor 1 (Homo sapiens, UniProt P17948); assay: Inhibition of VEGFR1 after 5 mins; procedure, shortened: as §1
Chain of Vascular endothelial growth factor receptor 1 (P17948 whole entry): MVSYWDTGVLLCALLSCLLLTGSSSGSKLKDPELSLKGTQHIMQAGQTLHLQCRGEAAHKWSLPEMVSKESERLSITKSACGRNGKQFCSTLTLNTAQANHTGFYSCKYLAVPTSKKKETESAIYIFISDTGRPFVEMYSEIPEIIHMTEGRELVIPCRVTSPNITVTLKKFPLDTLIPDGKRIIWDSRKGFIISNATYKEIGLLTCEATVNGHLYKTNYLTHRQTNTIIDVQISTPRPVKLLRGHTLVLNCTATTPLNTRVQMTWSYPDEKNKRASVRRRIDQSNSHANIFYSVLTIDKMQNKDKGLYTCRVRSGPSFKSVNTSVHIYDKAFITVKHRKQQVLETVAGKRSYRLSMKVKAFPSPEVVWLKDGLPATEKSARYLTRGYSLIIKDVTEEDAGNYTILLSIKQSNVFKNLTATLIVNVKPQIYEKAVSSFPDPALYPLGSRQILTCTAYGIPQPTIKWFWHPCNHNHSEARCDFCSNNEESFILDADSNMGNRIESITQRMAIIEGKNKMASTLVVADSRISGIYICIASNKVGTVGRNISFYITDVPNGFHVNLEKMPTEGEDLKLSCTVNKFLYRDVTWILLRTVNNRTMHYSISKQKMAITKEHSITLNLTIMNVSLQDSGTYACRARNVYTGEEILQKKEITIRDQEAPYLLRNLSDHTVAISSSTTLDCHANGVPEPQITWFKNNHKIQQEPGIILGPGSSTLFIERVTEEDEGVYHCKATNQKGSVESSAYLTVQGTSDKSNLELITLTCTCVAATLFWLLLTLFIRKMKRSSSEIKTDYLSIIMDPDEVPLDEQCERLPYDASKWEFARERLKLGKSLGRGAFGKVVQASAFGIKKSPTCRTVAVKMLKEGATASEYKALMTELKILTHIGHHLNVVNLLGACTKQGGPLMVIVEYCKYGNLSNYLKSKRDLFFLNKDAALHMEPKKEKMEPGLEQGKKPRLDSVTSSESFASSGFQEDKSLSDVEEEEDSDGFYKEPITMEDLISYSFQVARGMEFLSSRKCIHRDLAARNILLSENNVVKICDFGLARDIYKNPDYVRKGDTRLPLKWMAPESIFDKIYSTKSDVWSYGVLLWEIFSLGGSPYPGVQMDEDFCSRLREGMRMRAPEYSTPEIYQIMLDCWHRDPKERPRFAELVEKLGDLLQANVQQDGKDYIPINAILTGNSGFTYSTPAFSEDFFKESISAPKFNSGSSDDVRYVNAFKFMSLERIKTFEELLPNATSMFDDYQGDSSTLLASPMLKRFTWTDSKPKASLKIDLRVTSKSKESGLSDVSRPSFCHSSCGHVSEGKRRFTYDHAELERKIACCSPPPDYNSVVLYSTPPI

[25] = target: Mitogen-activated protein kinase 3 (Homo sapiens, UniProt P27361); assay: Inhibition of N-terminal FLAG-tagged ERK1 expressed in baculovirus after 5 mins by scintillation counter
[26] = target: Dual specificity mitogen-activated protein kinase kinase 5 (Homo sapiens, UniProt Q13163); assay: Inhibition of N-terminal FLAG-tagged MEK5 expressed in baculovirus after 5 mins by scintillation counter
[27] = target: Focal adhesion kinase 1 (Homo sapiens, UniProt Q05397); assay: Inhibition of full length N-terminal FLAG-tagged FAK expressed in baculovirus after 5 mins; procedure, shortened: as §1
[28] = target: Serine/threonine-protein kinase B-raf (Homo sapiens, UniProt P15056); assay: Inhibition of N-terminal FLAG-tagged B-raf expressed in baculovirus after 5 mins by scintillation counter
[29] = target: Mitogen-activated protein kinase 8 (Homo sapiens, UniProt P45983); assay: Inhibition of N-terminal FLAG-tagged JNK1 expressed in baculovirus after 5 mins by scintillation counter
[30] = target: Fibroblast growth factor receptor 3 (Homo sapiens, UniProt P22607); assay: Inhibition of FGFR3 after 5 mins; procedure, shortened: as §1
[31] = Antitumor activity against human 4-1ST cells xenografted in BALB/c nu/nu mouse at 50 mg/kg, po bid administered 14 days measured on day 31 relative to control; assay type: functional; procedure, shortened: as §2
[32] = target: Inhibitor of nuclear factor kappa-B kinase subunit beta (Homo sapiens, UniProt O14920); assay: Inhibition of C-terminal FLAG-tagged IKKbeta expressed in baculovirus after 5 mins by scintillation counter
Chain of Inhibitor of nuclear factor kappa-B kinase subunit beta (O14920 whole entry): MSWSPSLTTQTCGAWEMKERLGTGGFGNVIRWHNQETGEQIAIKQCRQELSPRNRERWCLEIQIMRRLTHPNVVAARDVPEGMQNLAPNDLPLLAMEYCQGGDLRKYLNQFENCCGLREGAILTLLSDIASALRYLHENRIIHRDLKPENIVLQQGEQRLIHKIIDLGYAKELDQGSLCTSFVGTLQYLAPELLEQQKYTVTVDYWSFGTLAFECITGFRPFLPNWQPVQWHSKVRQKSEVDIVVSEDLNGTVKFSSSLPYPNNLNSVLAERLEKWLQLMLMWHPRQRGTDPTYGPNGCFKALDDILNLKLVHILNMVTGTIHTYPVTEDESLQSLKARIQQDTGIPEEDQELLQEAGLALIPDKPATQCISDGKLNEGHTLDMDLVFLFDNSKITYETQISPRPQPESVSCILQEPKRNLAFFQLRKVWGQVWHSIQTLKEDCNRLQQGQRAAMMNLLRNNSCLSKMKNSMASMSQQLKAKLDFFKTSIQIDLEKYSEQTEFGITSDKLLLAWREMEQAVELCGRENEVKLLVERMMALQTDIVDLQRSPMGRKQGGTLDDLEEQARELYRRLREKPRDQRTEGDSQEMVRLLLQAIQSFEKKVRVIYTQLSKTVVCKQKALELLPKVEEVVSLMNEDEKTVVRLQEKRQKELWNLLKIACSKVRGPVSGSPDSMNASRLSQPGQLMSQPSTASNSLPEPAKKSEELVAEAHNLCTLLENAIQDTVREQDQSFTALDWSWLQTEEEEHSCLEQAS

[33] = target: Tyrosine-protein kinase ZAP-70 (Homo sapiens, UniProt P43403); assay: Inhibition of ZAP70 after 5 mins; procedure, shortened: as §1
[34] = target: Proto-oncogene tyrosine-protein kinase Src (Homo sapiens, UniProt P12931); assay: Inhibition of Src after 5 mins; procedure, shortened: as §1
[35] = target: Insulin receptor (Homo sapiens, UniProt P06213); assay: Inhibition of INSR after 5 mins; procedure, shortened: as §1
[36] = target: Dual specificity protein kinase TTK (Homo sapiens, UniProt P33981); assay: Inhibition of N-terminal FLAG-tagged TTK expressed in baculovirus after 5 mins by scintillation counter

T1 sequence (P07948 whole entry): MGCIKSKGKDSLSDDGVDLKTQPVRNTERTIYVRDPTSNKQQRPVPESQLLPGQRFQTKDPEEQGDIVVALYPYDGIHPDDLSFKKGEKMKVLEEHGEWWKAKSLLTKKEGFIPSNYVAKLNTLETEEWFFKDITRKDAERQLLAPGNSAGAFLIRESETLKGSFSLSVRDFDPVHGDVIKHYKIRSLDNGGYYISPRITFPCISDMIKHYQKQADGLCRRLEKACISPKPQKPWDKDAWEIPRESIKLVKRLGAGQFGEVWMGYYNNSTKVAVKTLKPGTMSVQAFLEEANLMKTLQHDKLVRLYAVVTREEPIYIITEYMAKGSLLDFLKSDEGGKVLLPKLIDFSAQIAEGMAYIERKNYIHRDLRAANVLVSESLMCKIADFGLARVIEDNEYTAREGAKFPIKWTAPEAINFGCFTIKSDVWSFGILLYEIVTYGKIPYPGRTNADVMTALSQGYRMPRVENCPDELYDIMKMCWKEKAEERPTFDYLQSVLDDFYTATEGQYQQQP

## CC(C)(C(=O)NCCn1ccc2ncnc(Nc3ccc(Oc4cccc(Cl)c4)c(Cl)c3)c21)S(C)(=O)=O.Cc1ccc(S(=O)(=O)O)cc1
[1]
  pIC50: 5.48
[2]
  pIC50: < 5.00
[3]
  pIC50: 5.29
[4]
  T/C: 41%
[5]
  pIC50: 6.01
[6]
  pIC50: < 5.00
[7]
  pIC50: < 5.00
[8]
  pIC50: 5.41
[9]
  T/C: -1%
[10]
  pIC50: < 5.00
[11]
  pIC50: < 5.00
[12]
  pIC50: 6.80
[13]
  pIC50: 5.44
[14]
  pIC50: < 5.00
[15]
  T/C: 0%
[16]
  pIC50: 6.30
[17]
  pIC50: < 5.00
[18]
  pIC50: < 5.00
[19]
  pIC50: < 5.00
[20]
  pIC50: < 5.00
[21]
  pIC50: < 5.00
[22]
  pIC50: < 5.00
[23]
  pIC50: < 5.00
[24]
  pIC50: < 5.00
[25]
  pIC50: < 5.00
[26]
  pIC50: < 5.00
[27]
  pIC50: < 5.00
[28]
  pIC50: < 5.00
[29]
  pIC50: < 5.00
[30]
  pIC50: < 5.00
[31]
  T/C: 41%
[32]
  pIC50: < 5.00
[33]
  pIC50: < 5.00
[34]
  pIC50: < 5.00
[35]
  pIC50: < 5.00
[36]
  pIC50: < 5.00
